Screening data as filed in PubChem.
In the library only some 5.8% were active in any assay of this set; here they are far more common.
Pf Dd2 inh: P. falciparum Dd2 growth inhibition; activity change, % at 10 µM; 2.3% of 94,000 active; SYBR Green, 72 h; active compounds read low; AID 1159554; in the data active = activity change below about -80%; inconclusive = no clear call, values can overlap the other calls
IDH1 mut inh: inhibitors of human IDH1 R132H; AID 624101; inhibition, % at 10 µM; O75874; 0.18% of 70,000 active; IDH1 R132H reductase, diaphorase/resazurin fluorescence, 60 min; in the data active = inhibition above about 34%; inconclusive = no clear call, values can overlap the other calls; inactive = below about 11%;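 also: 0% = DMSO and 100% = no enzyme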
Target sequence (O75874 whole entry R132H): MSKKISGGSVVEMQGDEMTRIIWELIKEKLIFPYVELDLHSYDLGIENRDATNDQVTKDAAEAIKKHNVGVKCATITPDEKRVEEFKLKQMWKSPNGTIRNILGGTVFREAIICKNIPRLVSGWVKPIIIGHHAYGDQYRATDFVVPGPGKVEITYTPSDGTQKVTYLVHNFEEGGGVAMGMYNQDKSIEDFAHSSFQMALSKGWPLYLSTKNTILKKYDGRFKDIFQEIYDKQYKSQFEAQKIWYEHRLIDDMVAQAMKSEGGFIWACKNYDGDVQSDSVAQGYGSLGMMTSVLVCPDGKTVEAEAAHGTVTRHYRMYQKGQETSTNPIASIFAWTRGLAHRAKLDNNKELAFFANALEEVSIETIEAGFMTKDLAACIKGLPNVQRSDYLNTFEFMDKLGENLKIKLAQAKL
Tcruzi prolif: blocks T. cruzi growth in NIH3T3 culture; inhibition, % at 8.34 µM; 5.9% of 77,000 active; T. cruzi beta-gal in NIH3T3, GalScreen luminescence, 90 h;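 active = mean inhibition above about 93%, with at least 55% of replicates each passing it, limit read from the data, passing the limit was not always enough; inconclusive = only one of those two conditions holds; inactive = neither condition holds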
GASC1 inh: inhibitors of human demethylase GASC-1 KDM4C. Q9H3R0. GST-KDM4C 2-372, H3K9me3 peptide, LANCE TR-FRET. inhibition, % at 12.5 µM. 0.15% of 96,000 active;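 active = mean replicate inhibition above about 25%, with at least 55% of replicates also reaching it, limit read from the data, passing the limit was not always enough; inconclusive = only one of those two conditions met; inactive = neither condition met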
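Test system – GST-tagged GASC-1 (JMJD2C) catalytic fragment, aa 2-372 · Medium – HEPES buffer, pH 7.5, plus ascorbate · Reagent – H3K9me3 peptide with Fe(II)/2OG · Compound – one test concentration per compound · Timing – 30 min reaction, 60 min detection, RT · Technique – TR-FRET with Eu antibody and ULight streptavidin, EDTA stop · Read-out basis – inhibition from TR-FRET ratio decrease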
The depositor's hits bear a star; ? = inconclusive; / = no result given; ! = not confirmed by another sample.

SMILES	Pf Dd2 inh	IDH1 mut inh	Tcruzi prolif	GASC1 inh
O=S(=O)(c1ccc(Cl)cc1)N1CCN(C(=S)NCc2ccco2)CC1	/	4	/	/
O=C(CSc1nnc(-c2ccccc2F)n1-c1ccc(Cl)cc1)Nc1ccc(F)cc1F	/	0	/	/
C[C@H]1CCCCO[C@H](CN(C)S(=O)(=O)c2ccc(F)cc2)[C@@H](C)CN([C@@H](C)CO)C(=O)c2cc(NC(=O)C3CCCCC3)ccc2O1	-77	4	86	-1
Cc1cccc(-c2ccc([C@@H]3[C@H](CO)N4CCCCN(CCC(F)(F)F)C[C@@H]34)cc2)c1	-81*	/	84	-1
COc1ccc2c3c([nH]c2c1)[C@H](CO)N(Cc1nccs1)CC31CCN(Cc2nccs2)CC1	10	/	/	/
C[C@H]1CN([C@@H](C)CO)C(=O)c2c(c3ccccc3n2C)-c2ccccc2CO[C@@H]1CN(C)C(=O)Nc1cccc(Cl)c1Cl	-84*	/	/	-5
CS(=O)(=O)N(CC(=O)Nc1cccc(Cl)c1Cl)c1cccc(F)c1	/	0	/	/
Cc1nc(SCC(=O)Nc2c(C)cccc2C)n[nH]1	/	0	/	/
Cc1ccc(S(=O)(=O)Nc2ccc3c(c2)CC(=O)N([C@H](C)CO)C[C@H](C)[C@@H](CN(C)Cc2ccc(C(=O)Nc4ccccc4N)cc2)O3)cc1	-85*	-3	/	-1
C[C@@H]1CN([C@H](C)CO)C(=O)c2ccccc2-c2ccccc2CO[C@@H]1CN(C)Cc1ccc(Oc2ccccc2)cc1	-88*	-4	/	-1
C[C@@H]1CCCCO[C@@H](CN(C)Cc2ccccc2)[C@@H](C)CN([C@@H](C)CO)C(=O)c2cc(NC(=O)Nc3ccc(C(F)(F)F)cc3)ccc2O1	-62	0	86	-2
COc1ccc2c3c(n(C)c2c1)[C@H](CO)N(C(=O)c1ccc(F)cc1)CC31CN(C(=O)Nc2ccc(F)cc2)C1	-76	/	/	-2
Cc1nnc(NCc2ccco2)[nH]c1=O	/	0	/	/
C[C@@H]1CN([C@@H](C)CO)C(=O)c2cccc(N(C)C)c2O[C@@H]1CN(C)C(=O)Nc1cccc2ccccc12	-83*	-2	63	1
COc1ccc(S(=O)(=O)N(C)C[C@@H]2OCCCC[C@H](C)Oc3ccc(NC(=O)Nc4ccc(C(F)(F)F)cc4)cc3C(=O)N([C@H](C)CO)C[C@H]2C)cc1	-83*	/	79	/
C[C@H]1CN([C@@H](C)CO)C(=O)c2cccc(NC(=O)Nc3cccc4ccccc34)c2O[C@H]1CN(C)C(=O)NC1CCCCC1	-85*	-1	53	-4
C[C@@H]1CCCCO[C@H](CN(C)C(=O)Nc2ccc(C(F)(F)F)cc2)[C@@H](C)CN([C@H](C)CO)C(=O)c2cc(NC(=O)Nc3ccc4c(c3)OCO4)ccc2O1	-38	/	107*	/
C[C@@H]1CN([C@@H](C)CO)C(=O)c2cccc(NS(=O)(=O)c3ccccc3)c2O[C@@H]1CN(C)Cc1ccc(C(=O)Nc2ccccc2N)cc1	-92*	/	81	-2
C=CCNC(=O)[C@@H]1[C@H]2C(=O)O[C@H](c3ccccc3)[C@H](c3ccccc3)N2[C@H](c2ccc(OCCO)cc2)[C@@]12C(=O)N(C(=O)OCCOC)c1ccc(C#CCC(C(=O)OC)C(=O)OC)cc12	/	0	/	/
Cc1ccc(S(=O)(=O)NC(C)C(=O)Nc2ccc3c(c2)OCCO3)cc1 (centres undefined)	/	1	/	/
Cc1ccc(S(=O)(=O)N(C)C[C@@H]2OCc3ccccc3-c3c(n(C)c4ccccc34)C(=O)N([C@H](C)CO)C[C@H]2C)cc1	-82*	0	73	-2
Cn1nc(-c2ccc(NCCN3CCOCC3)c([N+](=O)[O-])c2)c2ccccc2c1=O	/	0	/	/
C[C@@H]1CN([C@@H](C)CO)C(=O)c2cc(NC(=O)Nc3ccc(C(F)(F)F)cc3)ccc2O[C@@H](C)CCCCO[C@@H]1CN(C)S(=O)(=O)c1ccc(Cl)cc1	-86*	/	84	-4
C[C@H](O)c1nc2ccccc2c(=O)[nH]1	/	0	/	/
Cc1ccc(CC(c2nc3ccccc3[nH]2)C(C)c2nc3ccccc3[nH]2)cc1 (centres undefined)	/	0	/	/
SMILES	Pf Dd2 inh	IDH1 mut inh	Tcruzi prolif	GASC1 inh
O=C(c1ccccc1F)N1CC(=O)N2[C@H](C1)[C@@H](c1ccc(-c3cccnc3)cc1)[C@@H]2CO	-87*	/	/	1
CC(C)CC#Cc1ccc2c(c1)O[C@H](CN(C)S(=O)(=O)c1ccc(F)cc1)[C@@H](C)CN([C@H](C)CO)S2(=O)=O	-66	0	/	1
CO[C@H]1CN(C)C(=O)c2cc(NC(=O)NC3CCCCC3)ccc2OC[C@H](C)N(CCc2ccccc2)C[C@@H]1C	-34	1	86	2
C[C@@H]1CN([C@H](C)CO)C(=O)c2cc(C#Cc3cccc(F)c3)cnc2O[C@@H]1CN(C)C(=O)C1CCCCC1	-88*	/	115	-1
COc1ccc2c3c(n(C)c2c1)[C@@H](CO)N(C(=O)c1ccc(F)cc1)CC31CN(CC2CCOCC2)C1	-88*	/	/	-1
c1ccc(Cn2c3ccccc3n3c(SCc4nc5ccccc5[nH]4)nnc23)cc1	/	0	/	/
COc1ccc(-c2ccc(C3[C@@H]4CN(S(=O)(=O)c5cccc(C)c5)C[C@H]3N4)cc2)cc1 (some centres undefined)	-86*!	/	/	-2
C[C@@H]1CN([C@@H](C)CO)C(=O)c2cc(NC(=O)Nc3ccc(C(F)(F)F)cc3)ccc2O[C@H]1CN(C)C(=O)Nc1cccc2ccccc12	-87*	2	-43	1
COC(=O)c1ccc(Cl)c(NC(=O)COc2ccc(OC)cc2)c1	/	0	/	/
CC(C)NC(=O)Nc1ccc2c(c1)C(=O)N([C@@H](C)CO)C[C@@H](C)[C@@H](CN(C)C(=O)NC1CCCCC1)OCCCC[C@H](C)O2	-32	1	5	-1
COc1ccc(CN2CC3(C2)CN(C(=O)CN(C)C)[C@@H](CO)c2[nH]c4cc(OC)ccc4c23)cc1	-86*	/	/	-1
C[C@@H]1CN([C@H](C)CO)S(=O)(=O)c2ccc(-c3cccc(C#N)c3)cc2O[C@H]1CN(C)C(=O)Nc1ccccc1F	-52	-1	88	1
Cc1ccc(S(=O)(=O)N(C)C[C@H]2Oc3c(NC(=O)CCCCCC(=O)Nc4ccccc4N)cccc3C(=O)N([C@@H](C)CO)C[C@H]2C)cc1	-91*	0	/	0
COc1ccccc1C#Cc1cnc2c(c1)C(=O)N([C@@H](C)CO)C[C@H](C)[C@H](CN(C)C)O2	-25	-1	75	29*
C[C@@H]1CN([C@@H](C)CO)C(=O)c2cc(NC(=O)Nc3ccccc3)ccc2O[C@@H]1CN(C)C(=O)Nc1cccc2ccccc12	-91*	0	15	-7
O=C(C[C@@H]1CC[C@@H]2[C@H](COC[C@H](O)CN2C(=O)Nc2ccc3c(c2)OCO3)O1)N1CCN(c2ccccc2)CC1	3	/	/	3
OC[C@H]1[C@@H](c2ccc(-c3ccc(F)cc3)cc2)[C@@H]2CN(CCC(F)(F)F)CCCCN12	-79	/	94	-1
COc1ccc2c3c(n(C)c2c1)[C@@H](CO)N(CC1CCCCC1)CC31CCN(Cc2nccs2)CC1	-90*	/	/	1
